In ChEMBL document CHEMBL4689842, “EUbOPEN Chemogenomics Library wave 1” (2021):
“And” between values parts separate entries of the source, which are not always exact repeats. Equal values may be shown once.

Test system: Fibroblast
Assay: Multiplex assay against human fibroblast
Assay type: toxicity, cell-based
Method in brief: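 Cells were classed with CellPathfinder machine-learning gating, first as Hoechst high-intensity objects or normal cells, then (normal cells) as healthy, pyknosed or fragmented nuclei, and finally (pyknosed cells) as mitotic or apoptotic. Staining of live cells at seeding used Hoechst33342, BioTracker Green Microtubule Cytoskeleton Dye, MitoTracker Red and Annexin V Alexa Fluor 680, with imaging on a CQ1 microscope at 37°C and 5% CO2 after compound addition. Tubulin, mitochondrial-mass and membrane-permeability phenotypes are per cents of healthy-nucleus cells.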

[1] = 12 h, 1 µM, compound concentration 1 uM, replicate 1
[2] = 12 h, 1 µM, compound concentration 1 uM, replicate 2
[3] = 12 h, 10 µM, compound concentration 10 uM, replicate 1
[4] = 12 h, 10 µM, compound concentration 10 uM, replicate 2
[5] = 24 h, 1 µM, compound concentration 1 uM, replicate 1
[6] = 24 h, 1 µM, compound concentration 1 uM, replicate 2
[7] = 24 h, 10 µM, compound concentration 10 uM, replicate 1
[8] = 24 h, 10 µM, compound concentration 10 uM, replicate 2
[9] = 48 h, 10 µM, compound concentration 10 uM, replicate 1
[10] = 48 h, 10 µM, compound concentration 10 uM, replicate 2

For `CCCS(=O)(=O)Nc1ccc(F)c(C(=O)c2c[nH]c3ncc(Cl)cc23)c1F` [PLX-4720], the “Population Apoptotic (%)” value [1] was 55%, the “Population Fragmented Nuclei (%)” value [1] was 20% and the “Population Healthy Nuclei (%)” value [1] was 62%. For the same molecule, the “Population Hoechst High Intensity Objects (%)” value [1] was 10%, the “Population Membrane Permeable-Phenotype (%)” value [1] was 5% and the “Population Mitochondria Different-Phenotype (%)” value [1] was 6%. The “Population Mitotic Cells (%)” value [1] was 44%, the “Population Normal (%)” value [1] was 89% and the “Population Pyknosed Nuclei (%)” value [1] was 17%. For the same molecule, the “Population Tubulin-Different-Phenotype (%)” value [1] was 14%, the “Total Cell Count” value [1] was 234 and the “Population Apoptotic (%)” value [2] was 28%. The “Population Fragmented Nuclei (%)” value [2] was 56%, the “Population Healthy Nuclei (%)” value [2] was 31% and the “Population Hoechst High Intensity Objects (%)” value [2] was 29%. The “Population Membrane Permeable-Phenotype (%)” value [2] was 22%, the “Population Mitochondria Different-Phenotype (%)” value [2] was 11% and the “Population Mitotic Cells (%)” value [2] was 71%. The “Population Normal (%)” value [2] was 70%, the “Population Pyknosed Nuclei (%)” value [2] was 12% and the “Population Tubulin-Different-Phenotype (%)” value [2] was 27%. For the same molecule, the “Total Cell Count” value [2] was 81, the “Population Apoptotic (%)” value [3] was 65% and the “Population Fragmented Nuclei (%)” value [3] was 23%. For the same molecule, the “Population Healthy Nuclei (%)” value [3] was 63%, the “Population Hoechst High Intensity Objects (%)” value [3] was 13% and the “Population Membrane Permeable-Phenotype (%)” value [3] was 3%. For the same molecule, the “Population Mitotic Cells (%)” value [3] was 34%, the “Population Normal (%)” value [3] was 86% and the “Population Pyknosed Nuclei (%)” value [3] was 13%. For the same molecule, the “Population Tubulin-Different-Phenotype (%)” value [3] was 5%, the “Total Cell Count” value [3] was 254 and the “Population Apoptotic (%)” value [4] was 60%. The “Population Fragmented Nuclei (%)” value [4] was 65%, the “Population Healthy Nuclei (%)” value [4] was 26% and the “Population Hoechst High Intensity Objects (%)” value [4] was 36%. For the same molecule, the “Population Membrane Permeable-Phenotype (%)” value [4] was 6%, the “Population Mitochondria Different-Phenotype (%)” value [4] was 6% and the “Population Mitotic Cells (%)” value [4] was 40%. The “Population Normal (%)” value [4] was 63%, the “Population Pyknosed Nuclei (%)” value [4] was 8% and the “Population Tubulin-Different-Phenotype (%)” value [4] was 0%. The “Total Cell Count” value [4] was 95, the “Population Apoptotic (%)” value [5] was 53% and the “Population Fragmented Nuclei (%)” value [5] was 25%. The “Population Healthy Nuclei (%)” value [5] was 61%, the “Population Hoechst High Intensity Objects (%)” value [5] was 11% and the “Population Membrane Permeable-Phenotype (%)” value [5] was 7%. The “Population Mitochondria Different-Phenotype (%)” value [5] was 10%, the “Population Mitotic Cells (%)” value [5] was 46% and the “Population Normal (%)” value [5] was 88%. The “Population Pyknosed Nuclei (%)” value [5] was 12%, the “Population Tubulin-Different-Phenotype (%)” value [5] was 22% and the “Total Cell Count” value [5] was 249. The “Population Apoptotic (%)” value [6] was 25%, the “Population Fragmented Nuclei (%)” value [6] was 47% and the “Population Healthy Nuclei (%)” value [6] was 34%. The “Population Hoechst High Intensity Objects (%)” value [6] was 40%, the “Population Membrane Permeable-Phenotype (%)” value [6] was 13% and the “Population Mitochondria Different-Phenotype (%)” value [6] was 6%. For the same molecule, the “Population Mitotic Cells (%)” value [6] was 75%, the “Population Normal (%)” value [6] was 59% and the “Population Pyknosed Nuclei (%)” value [6] was 18%. For the same molecule, the “Population Tubulin-Different-Phenotype (%)” value [6] was 13%, the “Total Cell Count” value [6] was 74 and the “Population Apoptotic (%)” value [7] was 70%. For the same molecule, the “Population Fragmented Nuclei (%)” value [7] was 23%, the “Population Healthy Nuclei (%)” value [7] was 63% and the “Population Hoechst High Intensity Objects (%)” value [7] was 18%. For the same molecule, the “Population Membrane Permeable-Phenotype (%)” value [7] was 3%, the “Population Mitochondria Different-Phenotype (%)” value [7] was 4% and the “Population Mitotic Cells (%)” value [7] was 29%. For the same molecule, the “Population Normal (%)” value [7] was 81%, the “Population Pyknosed Nuclei (%)” value [7] was 12% and the “Population Tubulin-Different-Phenotype (%)” value [7] was 1%. For the same molecule, the “Total Cell Count” value [7] was 271, the “Population Apoptotic (%)” value [8] was 50% and the “Population Fragmented Nuclei (%)” value [8] was 64%. The “Population Healthy Nuclei (%)” value [8] was 29%, the “Population Hoechst High Intensity Objects (%)” value [8] was 31% and the “Population Membrane Permeable-Phenotype (%)” value [8] was 10%. The “Population Mitochondria Different-Phenotype (%)” value [8] was 10%, the “Population Mitotic Cells (%)” value [8] was 50% and the “Population Normal (%)” value [8] was 68%. For the same molecule, the “Population Pyknosed Nuclei (%)” value [8] was 5%, the “Population Tubulin-Different-Phenotype (%)” value [8] was 10% and the “Total Cell Count” value [8] was 98.
`CN[C@@H]1C[C@H]2O[C@@](C)([C@@H]1OC)n1c3ccccc3c3c4c(c5c6ccccc6n2c5c31)C(=O)NC4` [STAUROSPORINE] was tested, and the “Population Apoptotic (%)” value [1] was 75%, the “Population Fragmented Nuclei (%)” value [1] was 41% and the “Population Healthy Nuclei (%)” value [1] was 14%. The “Population Hoechst High Intensity Objects (%)” value [1] was 31%, the “Population Membrane Permeable-Phenotype (%)” value [1] was 13% and the “Population Mitochondria Different-Phenotype (%)” value [1] was 2%. For the same molecule, the “Population Mitotic Cells (%)” value [1] was 24%, the “Population Normal (%)” value [1] was 68% and the “Population Pyknosed Nuclei (%)” value [1] was 43%. The “Population Tubulin-Different-Phenotype (%)” value [1] was 10%, the “Population Apoptotic (%)” value [2] was 71% and the “Population Fragmented Nuclei (%)” value [2] was 48%. For the same molecule, the “Population Healthy Nuclei (%)” value [2] was 19%, the “Population Hoechst High Intensity Objects (%)” value [2] was 46% and the “Population Membrane Permeable-Phenotype (%)” value [2] was 47%. The “Population Mitochondria Different-Phenotype (%)” value [2] was 11%, the “Population Mitotic Cells (%)” value [2] was 28% and the “Population Normal (%)” value [2] was 53%. The “Population Pyknosed Nuclei (%)” value [2] was 32%, the “Population Tubulin-Different-Phenotype (%)” value [2] was 11% and the “Population Apoptotic (%)” value [3] was 84% and 63% and 86%. For the same molecule, the “Population Fragmented Nuclei (%)” value [3] was 30% and 31% and 36%, the “Population Healthy Nuclei (%)” value [3] was 9% and 21% and 10% and the “Population Hoechst High Intensity Objects (%)” value [3] was 26% and 29% and 21%. For the same molecule, the “Population Mitochondria Different-Phenotype (%)” value [3] was 0% and 3% and 5%, the “Population Mitotic Cells (%)” value [3] was 15% and 36% and 13% and the “Population Normal (%)” value [3] was 73%. For the same molecule, the “Population Pyknosed Nuclei (%)” value [3] was 59% and 46% and 52%, the “Population Tubulin-Different-Phenotype (%)” value [3] was 15% and 5% and the “Population Apoptotic (%)” value [4] was 77% and 73%. The “Population Fragmented Nuclei (%)” value [4] was 48% and 26% and 42%, the “Population Healthy Nuclei (%)” value [4] was 14% and 15% and 12% and the “Population Hoechst High Intensity Objects (%)” value [4] was 43% and 15%. The “Population Mitotic Cells (%)” value [4] was 22% and 26%, the “Population Normal (%)” value [4] was 56% and 84% and the “Population Pyknosed Nuclei (%)” value [4] was 37% and 57% and 45%. For the same molecule, the “Population Apoptotic (%)” value [5] was 85%, the “Population Fragmented Nuclei (%)” value [5] was 61% and the “Population Healthy Nuclei (%)” value [5] was 2%. The “Population Hoechst High Intensity Objects (%)” value [5] was 21%, the “Population Membrane Permeable-Phenotype (%)” value [5] was 16% and the “Population Mitochondria Different-Phenotype (%)” value [5] was 0%. The “Population Mitotic Cells (%)” value [5] was 14%, the “Population Pyknosed Nuclei (%)” value [5] was 35% and the “Population Tubulin-Different-Phenotype (%)” value [5] was 16%. For the same molecule, the “Population Apoptotic (%)” value [6] was 74%, the “Population Fragmented Nuclei (%)” value [6] was 58% and the “Population Healthy Nuclei (%)” value [6] was 11%. The “Population Hoechst High Intensity Objects (%)” value [6] was 34%, the “Population Membrane Permeable-Phenotype (%)” value [6] was 30% and the “Population Mitochondria Different-Phenotype (%)” value [6] was 10%. For the same molecule, the “Population Mitotic Cells (%)” value [6] was 25%, the “Population Normal (%)” value [6] was 65% and the “Population Pyknosed Nuclei (%)” value [6] was 30%. The “Population Tubulin-Different-Phenotype (%)” value [6] was 0%, the “Population Apoptotic (%)” value [7] was 92% and 84% and 87% and the “Population Fragmented Nuclei (%)” value [7] was 51% and 58% and 59%. For the same molecule, the “Population Healthy Nuclei (%)” value [7] was 6% and 7%, the “Population Hoechst High Intensity Objects (%)” value [7] was 18% and 20% and 22% and the “Population Membrane Permeable-Phenotype (%)” value [7] was 30% and 25% and 11%. The “Population Mitochondria Different-Phenotype (%)” value [7] was 0% and 3%, the “Population Mitotic Cells (%)” value [7] was 7% and 15% and 12% and the “Population Normal (%)” value [7] was 81% and 79% and 77%. For the same molecule, the “Population Pyknosed Nuclei (%)” value [7] was 41% and 34%, the “Population Apoptotic (%)” value [8] was 72% and 88% and 77% and the “Population Healthy Nuclei (%)” value [8] was 20% and 46% and 37%. The “Population Hoechst High Intensity Objects (%)” value [8] was 38% and 27% and 26%, the “Population Membrane Permeable-Phenotype (%)” value [8] was 47% and 100% and 92% and the “Population Mitotic Cells (%)” value [8] was 27% and 11% and 22%. For the same molecule, the “Population Normal (%)” value [8] was 61% and 72% and 73%, the “Population Pyknosed Nuclei (%)” value [8] was 26% and 36% and 38% and the “Population Apoptotic (%)” value [9] was 88% and 84%. For the same molecule, the “Population Fragmented Nuclei (%)” value [9] was 60% and 64%, the “Population Healthy Nuclei (%)” value [9] was 14% and 23% and the “Population Hoechst High Intensity Objects (%)” value [9] was 34% and 36%. The “Population Membrane Permeable-Phenotype (%)” value [9] was 40% and 37%, the “Population Mitochondria Different-Phenotype (%)” value [9] was 6% and 16% and the “Population Mitotic Cells (%)” value [9] was 11% and 15%. The “Population Normal (%)” value [9] was 65% and 63%, the “Population Pyknosed Nuclei (%)” value [9] was 25% and 12% and the “Population Tubulin-Different-Phenotype (%)” value [9] was 53% and 54%. For the same molecule, the “Population Apoptotic (%)” value [10] was 91% and 83%, the “Population Fragmented Nuclei (%)” value [10] was 79% and 82% and the “Population Healthy Nuclei (%)” value [10] was 10% and 8%. For the same molecule, the “Population Hoechst High Intensity Objects (%)” value [10] was 44% and 33%, the “Population Membrane Permeable-Phenotype (%)” value [10] was 33% and 58% and the “Population Mitochondria Different-Phenotype (%)” value [10] was 8% and 0%. The “Population Mitotic Cells (%)” value [10] was 8% and 16%, the “Population Normal (%)” value [10] was 55% and 66% and the “Population Pyknosed Nuclei (%)” value [10] was 10% and 8%. The “Population Tubulin-Different-Phenotype (%)” value [10] was 58% and 66%.
